Test results published in ChEMBL document CHEMBL5126583, “Cytotoxicity of cinchona alkaloid organocatalysts against MES-SA and MES-SA/Dx5 multidrug-resistant uterine sarcoma cell lines” (Bioorg Med Chem, 2022).
Calls of active or inactive are those of the source. The calls are words filed in the database; no cut-off is given here.

Legend:
MES-SA/Dx5 [1] = assay: Cytotoxicity against multidrug resistance human MES-SA/Dx5 cells assessed as cell growth inhibition incubated for 144 hrs in presence of P-gp inhibitor Tariquidar by fluorescence microplate reader assay; format: functional, cell-based; conditions: MES-SA/Dx5, 144 h
In short: (§1)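 Co-culture of fluorescent MES-SA (mCherry) and Dx5 (eGFP, doxorubicin 500 nM pretreated) exposed to serial dilutions plus 0.4 µM tariquidar for 144 h. Per-line fluorescence read-out gave IC50. Resistance ratio = IC50 Dx5 / IC50 MES-SA; significance by two-sided unpaired t-test.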

[2] = Resistance ratio of IC50 for cytotoxicity against multidrug resistance human MES-SA/Dx5 cells in presence of P-gp inhibitor Tariquidar to IC50 for cytotoxicity against human MES-SA cells in presence of P-gp inhibitor Tariquidar; format: functional; in short: as §1
MES-SA [3] = assay: Cytotoxicity against human MES-SA cells assessed as cell growth inhibition incubated for 144 hrs by fluorescence microplate reader assay; format: functional, cell-based
In short: (§2)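 MES-SA (mCherry) and doxorubicin-selected Dx5 (eGFP; pretreated with 500 nM doxorubicin to keep P-gp expression) co-cultured, 1250 cells each per well, settled overnight. Serial dilutions added, 144 h incubation. Viability read by fluorescence (mCherry ex 585/em 610 nm; eGFP ex 485/em 510 nm). IC50 by automated curve evaluation; two-sided unpaired t-test.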

MES-SA/Dx5 [4] = assay: Cytotoxicity against multidrug resistance human MES-SA/Dx5 cells assessed as cell growth inhibition incubated for 144 hrs by fluorescence microplate reader assay; format: functional, cell-based; conditions: MES-SA/Dx5, 144 h; in short: as §2
[5] = Resistance ratio of IC50 for cytotoxicity against multidrug resistance human MES-SA/Dx5 cells to IC50 for cytotoxicity against human MES-SA cells; format: functional
MES-SA [6] = assay: Cytotoxicity against human MES-SA cells assessed as cell growth inhibition incubated for 144 hrs in presence of P-gp inhibitor Tariquidar by fluorescence microplate reader assay; format: functional, cell-based; in short: as §1
MES-SA/Dx5 [7] = assay: Inhibition of P-gp in multidrug resistance human MES-SA/Dx5 cells assessed as inhibition of calcein-AM efflux at 20 uM incubated for 15 mins by calcein-AM staining based flow cytometry analysis
MES-SA/Dx5 [8] = assay: Cytotoxicity against multidrug resistance human MES-SA/Dx5 cells assessed as reduction on calcein accumulation by measuring cell distribution at 20 uM incubated for 15 mins by calcein-AM staining based flow cytometry analysis; format: functional; parameters: scale not given: the % may be the effect or the level left; conditions: 0.25 h
In short: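 Non-fluorescent Dx5 cells, 250 000 per tube, washed in serum-free DMEM, preincubated 5 min at 37 °C with compound at 20 µM. Calcein-AM then added (250 nM final) for 10 min more. Stopped with ice-cold PBS and kept on ice. Calcein fluorescence measured by flow cytometry, TO-PRO-3 live/dead gating. Controls: 20 µM verapamil, medium only.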

MES-SA/Dx5 [9] = assay: Cytotoxicity against multidrug resistance human MES-SA/Dx5 cells assessed as inhibition of calcein-AM efflux at 20 uM incubated for 15 mins in presence of metal chelator EDTA by calcein-AM staining based flow cytometry analysis; format: functional, cell-based
In short: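 Calcein accumulation in non-fluorescent Dx5 cells, 250 000 per tube, with every step from preincubation to measurement in PBS containing 1 µM EDTA. Cells preincubated 5 min with 20 µM compound, then 250 nM calcein-AM for 10 min at 37 °C. Read by flow cytometry with TO-PRO-3 live/dead stain. Controls: verapamil 20 µM, no inhibitor.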

## CC[C@H]1CN2CC[C@H]1C[C@H]2[C@@H](Nc1c(Nc2cc(C(F)(F)F)cc(C(F)(F)F)c2)c(=O)c1=O)c1ccnc2ccc(OC)cc12
MES-SA/Dx5 [1]
  IC50: 2.3 µM
[2]
  Ratio IC50: 0.5
MES-SA [3]
  IC50: 3.6 µM
MES-SA/Dx5 [4]
  IC50: 11 µM
[5]
  Ratio IC50: 2.9
MES-SA [6]
  IC50: 4.4 µM

## C#C[C@H]1CN2CC[C@H]1C[C@H]2[C@@H](NC(=S)Nc1cc(C(F)(F)F)cc(C(F)(F)F)c1)c1ccnc2ccc(OC)cc12
MES-SA [3]
  IC50: 4.2 µM
MES-SA/Dx5 [4]
  IC50: 3.9 µM
[5]
  Ratio IC50: 0.9

## C=C[C@H]1CN2CC[C@H]1C[C@H]2[C@H](O)c1ccnc2ccc(OC)cc12 [QUININE]
MES-SA/Dx5 [1]
  IC50: 43 µM
[2]
  Ratio IC50: 0.5
MES-SA/Dx5 [7]
  Activity: Active
MES-SA [3]
  IC50: 93 µM
MES-SA/Dx5 [4]
  IC50: 67 µM
[5]
  Ratio IC50: 0.7
MES-SA [6]
  IC50: 91 µM

## CC[C@H]1CN2CC[C@H]1C[C@H]2[C@@H](NC(=S)Nc1cc(C(F)(F)F)cc(C(F)(F)F)c1)c1ccnc2ccc(OC)cc12
MES-SA/Dx5 [1]
  IC50: 0.9 µM
[2]
  Ratio IC50: 0.8
MES-SA [3]
  IC50: 1.3 µM
MES-SA/Dx5 [4]
  IC50: 1.5 µM
[5]
  Ratio IC50: 1.2
MES-SA [6]
  IC50: 1 µM

## Oc1c(CN2CCCCC2)ccc2cccnc12
[5]
  Ratio IC50: 0.1

## CC[C@H]1CN2CC[C@H]1C[C@H]2[C@@H](Nc1c(NCc2ccccc2)c(=S)c1=S)c1ccnc2ccc(OC)cc12
MES-SA/Dx5 [1]
  IC50: 50 µM
[2]
  Ratio IC50: 0.9
MES-SA/Dx5 [7]
  Activity: Active
MES-SA [3]
  IC50: 57 µM
MES-SA/Dx5 [4]
  IC50: 65 µM
[5]
  Ratio IC50: 1.1
MES-SA [6]
  IC50: 56 µM

## C=C[C@H]1CN2CC[C@H]1C[C@H]2[C@@H](Nc1c(Nc2cc(C(F)(F)F)cc(C(F)(F)F)c2)c(=O)c1=O)c1ccnc2ccc(OC)cc12
MES-SA/Dx5 [1]
  IC50: 2.7 µM
[2]
  Ratio IC50: 0.5
MES-SA/Dx5 [7]
  Activity: Active
MES-SA [3]
  IC50: 4.2 µM
MES-SA/Dx5 [4]
  IC50: 12 µM
[5]
  Ratio IC50: 3
MES-SA [6]
  IC50: 4.9 µM

## C=C[C@H]1CN2CC[C@H]1C[C@H]2[C@@H](NC(=S)Nc1cc(C(F)(F)F)cc(C(F)(F)F)c1)c1ccnc2ccc(OC)cc12
MES-SA/Dx5 [7]
  Activity: Active
MES-SA [3]
  IC50: 2.3 µM
MES-SA/Dx5 [4]
  IC50: 2.8 µM
[5]
  Ratio IC50: 1.2

## C=C[C@H]1CN2CC[C@H]1C[C@H]2[C@@H](N)c1ccnc2ccc(OC)cc12
MES-SA/Dx5 [1]
  IC50: 121 µM
[2]
  Ratio IC50: 1
MES-SA/Dx5 [7]
  Activity: Active
MES-SA [3]
  IC50: 81 µM
MES-SA/Dx5 [4]
  IC50: 197 µM
[5]
  Ratio IC50: 2.4
MES-SA [6]
  IC50: 115 µM

## C#C[C@H]1CN2CC[C@H]1C[C@H]2[C@@H](Nc1c(Nc2cc(C(F)(F)F)cc(C(F)(F)F)c2)c(=O)c1=O)c1ccnc2ccc(OC)cc12
MES-SA/Dx5 [1]
  IC50: 2.3 µM
[2]
  Ratio IC50: 0.4
MES-SA [3]
  IC50: 3.9 µM
MES-SA/Dx5 [4]
  IC50: 14 µM
[5]
  Ratio IC50: 3.7
MES-SA [6]
  IC50: 5.5 µM

## C#C[C@H]1CN2CC[C@H]1C[C@H]2[C@@H](N)c1ccnc2ccc(OC)cc12
MES-SA/Dx5 [1]
  IC50: 146 µM
[2]
  Ratio IC50: 4.9
MES-SA [3]
  IC50: 29 µM
MES-SA/Dx5 [4]
  IC50: 161 µM
[5]
  Ratio IC50: 5.6
MES-SA [6]
  IC50: 30 µM

## CC[C@H]1CN2CC[C@H]1C[C@H]2[C@@H](Nc1c(NCc2ccccc2)c(=O)c1=O)c1ccnc2ccc(OC)cc12
MES-SA/Dx5 [1]
  IC50: 3.4 µM
MES-SA/Dx5 [8]
  Activity: 53.1%
[2]
  Ratio IC50: 0.9
MES-SA/Dx5 [9]
  Activity: Active
MES-SA [3]
  IC50: 3.1 µM
MES-SA/Dx5 [4]
  IC50: 21 µM
[5]
  Ratio IC50: 6.6
MES-SA [6]
  IC50: 3.9 µM

## COc1cccc2c1C(=O)c1c(O)c3c(c(O)c1C2=O)C[C@@](O)(C(=O)CO)C[C@@H]3O[C@H]1C[C@H](N)[C@H](O)[C@H](C)O1 [DOXORUBICIN]
[2]
  Ratio IC50: 0.8
[5]
  Ratio IC50: 62.5

## CC[C@H]1CN2CC[C@H]1C[C@H]2[C@H](O)c1ccnc2ccc(OC)cc12 [HYDROQUININE]
MES-SA [3]
  IC50: 48 µM
MES-SA/Dx5 [4]
  IC50: 47 µM
[5]
  Ratio IC50: 1

## C#C[C@H]1CN2CC[C@H]1C[C@H]2[C@H](O)c1ccnc2ccc(OC)cc12
MES-SA/Dx5 [1]
  IC50: 79 µM
[2]
  Ratio IC50: 0.7
MES-SA [3]
  IC50: 111 µM
MES-SA/Dx5 [4]
  IC50: 85 µM
[5]
  Ratio IC50: 0.8
MES-SA [6]
  IC50: 117 µM

## CC[C@H]1CN2CC[C@H]1C[C@H]2[C@@H](N)c1ccnc2ccc(OC)cc12
MES-SA/Dx5 [1]
  IC50: 48 µM
[2]
  Ratio IC50: 0.6
MES-SA [3]
  IC50: 80 µM
MES-SA/Dx5 [4]
  IC50: 105 µM
[5]
  Ratio IC50: 1.3
MES-SA [6]
  IC50: 82 µM
